Measurements published in PMC9597438 (Journal of Ginseng Research, 2022).

How the values were obtained:
[1] = system: cleaved caspase-3 expression in HeLa cells; test: Western blotting of cleaved caspase-3 in HeLa cells; format: cell-based, human; settings: HeLa cells, 3, 10, 30 μM, 12 h, concentration-dependent
Procedure, shortened: (§1)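 HeLa cells were treated with or without 3, 10 or 30 µM for 12 h. Whole-cell extracts were separated by SDS-PAGE, transferred to PVDF and blocked in 5% nonfat milk. Blots were probed overnight at 4 °C for the named protein (Bax, Bcl-2, MMP-9 or cleaved caspase-3), then secondary for 2 h, with chemiluminescent detection. Three independent experiments.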

HeLa cells [2] = test: Apoptosis assay; format: cell-based, human
Procedure, shortened: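 HeLa cells (5×10^5/well) adhered for 24 h, then were exposed to 3, 10 or 30 µM for 24 h per methods; the legend gives 12 h under hypoxia. Cells were washed twice in PBS and taken into binding buffer (10 mM HEPES pH 7.4, 140 mM NaCl, 2.5 mM CaCl₂). They were stained with Annexin V-FITC and 2 µg/mL propidium iodide, 15 min, 37 °C, dark, then read by flow cytometry.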

[3] = system: HeLa cervical cancer xenograft; test: In vivo antitumor activity, HeLa cervical cancer xenograft; set-up: species or system athymic Nu/Nu nude mice; settings: nude mice with HeLa tumors, ip, vs control, p < 0.001
[4] = system: VEGF protein expression in HeLa cells; test: Western blotting of VEGF in HeLa cells; format: cell-based, human; settings: hypoxia, 12 h
Procedure, shortened: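 After 12 h incubation under normoxia or hypoxia (1% O₂) at the indicated concentrations, HeLa cell protein was quantified by BCA and separated by SDS-PAGE onto PVDF. Blots were blocked in 5% milk and probed for VEGF overnight at 4 °C, then secondary 2 h, with chemiluminescent detection. Three independent experiments.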

[5] = system: nuclear accumulation of HIF-1α in HeLa cells; test: Immunofluorescence staining of HIF-1α; format: cell-based, human; settings: 1% O2, 12 h, 30 μM
Procedure, shortened: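 HeLa cells (1×10^4/well) adhered for 24 h and were held under normoxia or hypoxia (1% O₂) for 12 h with or without 30 µM. Processing: 4% paraformaldehyde at room temperature for 30 min, 0.2% Triton X-100, 5% BSA block for 30 min. Anti-HIF-1α ran overnight at 4 °C, secondary 30 min at room temperature, DAPI 30 min. Imaged by fluorescence microscopy at 400×.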

HeLa cells [6] = test: Transwell invasion assay; format: cell-based, human; settings: HeLa cells, 3, 10, 30 μM, vs control
Procedure, shortened: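 Matrigel-coated Transwell inserts were loaded with HeLa cells pretreated with or without 3, 10 or 30 µM, in serum-free DMEM in the upper chamber; the legend gives 12 h exposure. The lower chamber held DMEM with 10% FBS. After 24 h invasion at 37 °C, cells on the lower side were fixed in 4% paraformaldehyde, stained with 0.1% crystal violet and photographed at 200×.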

Hep3B cells = test: Cytotoxic; format: cell-based, human; settings: 24 h, concentrations as high as 30 μM
Procedure, shortened: (§2)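 Hep3B cells in DMEM/10% FBS (5×10^4/well) adhered for 12 h under normoxia. They were exposed for 24 h to final 0.3, 1, 3, 10 and 30 µM, triplicate wells per level. MTT was added for 4 h in the dark, formazan was dissolved in DMSO with 10 min shaking, and absorbance was read at 492 nm. Mean ± SD, n = 3.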

[7] = system: HIF-1β expression in HeLa cells; test: Western blotting of HIF-1β in HeLa cells; format: cell-based, human; settings: hypoxia, 12 h, whole-cell lysates
Procedure, shortened: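 HeLa cells were held 12 h under normoxia or hypoxia (1% O₂) at the indicated concentrations. Whole-cell lysates were run on SDS-PAGE, transferred to PVDF and blocked in 5% milk. Anti-HIF-1β ran overnight at 4 °C, secondary 2 h, chemiluminescent detection. Three independent experiments.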

[8] = system: Bax expression in HeLa cells; test: Western blotting of Bax in HeLa cells; format: cell-based, human; settings: HeLa cells, 3, 10, 30 μM, 12 h, vs control group
Procedure, shortened: as §1

HeLa cells [9] = test: Colony formation assay; format: cell-based, human; settings: HeLa cells, 3, 10, 30 μM, 10 days
Procedure, shortened: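 HeLa cells (1×10^3/well, 6-well) were plated for 12 h and given fresh medium with 3, 10 or 30 µM. They grew 10 days until colonies were visible, then were fixed in 10% formaldehyde, stained with 1% crystal violet, washed in PBS and air-dried.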

[10] = system: MMP-9 expression in HeLa cells; test: Western blotting of MMP-9 in HeLa cells; format: cell-based, human; settings: 10 μM, 12 h
Procedure, shortened: as §1

[11] = system: HIF-1α transcriptional activity in Hep3B cells; test: HRE luciferase reporter assay; format: cell-based, human
Procedure, shortened: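 Hep3B cells at 60–80% confluence were transfected with an HRE-luciferase plasmid (legend adds pRL-CMV) using Lipofectamine 2000 for 24 h. They were reseeded at 5×10^4/well for 24 h, then treated under hypoxia (1% O₂, 5% CO₂, 94% N₂, 37 °C) at final 0.3–30 µM, triplicate wells. Treatment ran 12–16 h per methods, 24 h per legend. Cells were lysed 1 h and luminescence read.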

[12] = system: HIF-1α protein expression in HeLa cells; test: Western blotting of HIF-1α in HeLa cells; format: cell-based, human; settings: 1% O2, 12 h, 3, 10, 30 μM, nuclear extract
Procedure, shortened: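 HeLa cells were held 12 h under normoxia or hypoxia (1% O₂) with 3, 10 or 30 µM. Nuclear extracts were quantified by BCA, and 30 µg per lane was resolved by SDS-PAGE and transferred to PVDF. Membranes were blocked in 5% nonfat milk, probed with anti-HIF-1α overnight at 4 °C, then secondary for 2 h, and detected by chemiluminescence. Three independent experiments.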

HeLa cells [13] = test: Cell migration assay; format: cell-based, human; settings: 3, 10, 30 μM, 12 h, vs control group
Procedure, shortened: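 Scratch assay: HeLa cells (1×10^5/well) adhered for 24 h, were scratched with a sterile pipette tip, washed three times in PBS and switched to serum-free medium. Cells got 3, 10 or 30 µM for 12 h. The same fields were imaged at 200×, and migration was scored as final versus initial gap width.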

HeLa cells [14] = test: EdU labeling and immunofluorescence; format: cell-based, human; settings: HeLa cells, 3, 10, 30 μM, 12 h
Procedure, shortened: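 HeLa cells (5×10^4/well) were plated for 24 h and treated with 3, 10 or 30 µM for 12 h. EdU was pulsed for 1 h. Cells were fixed in 4% paraformaldehyde for 30 min, permeabilised in 0.5% Triton X-100 for 10 min and reacted in 1× Apollo cocktail for 30 min. Nuclei were counterstained with Hoechst 33342 and imaged by fluorescence microscopy.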

[15] = system: Bcl-2 expression in HeLa cells; test: Western blotting of Bcl-2 in HeLa cells; format: cell-based, human; settings: HeLa cells, 3, 10, 30 μM, 12 h, vs control group
Procedure, shortened: as §1

Cytotoxic = format: cell-based, human; settings: human, Hep3B cells
Procedure, shortened: as §2

CC(C)(C)OC(=O)NCC(=O)OC1CCC2(C)C(C(O)CC3(C)C2CC(O)C2C(C4(C)CCCC(C)(C)O4)CCC23C)C1(C)C (centres unmarked) [A11, 6,12-dihydroxy-4,4,8,10,14-pentamethyl-17-(2,6,6-trimethyltetrahydro-2H-pyran-2-yl)hexadecahydro-1H-cyclopenta[a]phenanthren-3-yl (tert-butoxycarbonyl)glycinate]
expression levels of cleaved caspase-3 [1]: significantly increased | percentage of total apoptotic (early and late) cells (HeLa cells [2]; 3 μM): 5.2% | percentage of total apoptotic (early and late) cells (HeLa cells [2]; 10 μM): 14.0% | percentage of total apoptotic (early and late) cells (HeLa cells [2]; 30 μM): 24.2% | tumor volume [3]: significantly inhibit | VEGF protein expression levels [4]: dose-dependent decrease | HIF-1α expression in the nucleus [5]: not detected | number of tumor cells that crossed the transwell chamber (invasion) (HeLa cells [6]): significantly reduced | cell viability (MTT) (Hep3B cells): no adverse effects on cell viability | expression level of HIF-1β [7]: almost no influence | expression levels of Bax [8]: increased | colony formation of cells (HeLa cells [9]): apparently inhibited | expression levels of MMP-9 [10]: significantly reduced | transcriptional activity of HIF-1α (HRE-mediated reporter gene expression) ([11]; hypoxia (1% oxygen), from 0.3 μM upward): dose-dependent inhibited | efficacy (HIF-1α transcription inhibition) relative to 20(R)-panaxotriol ([11]; ratio of IC50 values): more than 100 times | HIF-1α protein content [12]: dose-dependently reduced | migration of HeLa cells (scratch assay) (HeLa cells [13]): decreased | number of EdU-positive cells (HeLa cells [14]): concentration-dependently suppressed | levels of Bcl-2 [15]: decreased

CC1(C)CCCC(C)(C2CCC3(C)C2C(O)CC2C4(C)CCC(OC(=O)[C@@H](N)Cc5c[nH]c6ccccc56)C(C)(C)C4C(O)CC23C)O1 (some centres unmarked) [A13, 6,12-dihydroxy-4,4,8,10,14-pentamethyl-17-(2,6,6-trimethyltetrahydro-2H-pyran-2-yl)hexadecahydro-1H-cyclopenta[a]phenanthren-3-yl tryptophanate]
IC50 at 24 h (Cytotoxic): 6.99 µM
